Calls of active or inactive are those of the source. The rule behind the calls is not given here.
What was measured:
[1] = target: T1, TLR7 and TLR8 (Mus musculus) (UniProt P58681+P58682); assay: Agonist activity at TLR7/TLR8 in C57BL/6 mouse BMDC assessed as induction of TNF-alpha production at 30 uM after 3 days by flow cytometric analysis; format: protein assay
In short: (§1)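 BMDCs from femoral marrow of 6−8-week C57BL/6 mice; red cells lysed (0.83% NH₄Cl, 0.1% KHCO₃, 0.009% EDTA); 5 million cells per well cultured six days in complete RPMI with mouse GM-CSF 20 ng/mL. Stimulated with 30 μM compound for 3 days; supernatant cytokines quantified by flow cytometric bead array; measured in triplicate.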

Toll-like receptor 7 = target: T2, Toll-like receptor 7 (Homo sapiens, UniProt Q9NYK1); assay: Agonist activity at human TLR-7 expressed in HEK293 cells after 24 hrs by SEAP reporter gene assay; format: cell-based
T2 sequence (Q9NYK1 whole entry): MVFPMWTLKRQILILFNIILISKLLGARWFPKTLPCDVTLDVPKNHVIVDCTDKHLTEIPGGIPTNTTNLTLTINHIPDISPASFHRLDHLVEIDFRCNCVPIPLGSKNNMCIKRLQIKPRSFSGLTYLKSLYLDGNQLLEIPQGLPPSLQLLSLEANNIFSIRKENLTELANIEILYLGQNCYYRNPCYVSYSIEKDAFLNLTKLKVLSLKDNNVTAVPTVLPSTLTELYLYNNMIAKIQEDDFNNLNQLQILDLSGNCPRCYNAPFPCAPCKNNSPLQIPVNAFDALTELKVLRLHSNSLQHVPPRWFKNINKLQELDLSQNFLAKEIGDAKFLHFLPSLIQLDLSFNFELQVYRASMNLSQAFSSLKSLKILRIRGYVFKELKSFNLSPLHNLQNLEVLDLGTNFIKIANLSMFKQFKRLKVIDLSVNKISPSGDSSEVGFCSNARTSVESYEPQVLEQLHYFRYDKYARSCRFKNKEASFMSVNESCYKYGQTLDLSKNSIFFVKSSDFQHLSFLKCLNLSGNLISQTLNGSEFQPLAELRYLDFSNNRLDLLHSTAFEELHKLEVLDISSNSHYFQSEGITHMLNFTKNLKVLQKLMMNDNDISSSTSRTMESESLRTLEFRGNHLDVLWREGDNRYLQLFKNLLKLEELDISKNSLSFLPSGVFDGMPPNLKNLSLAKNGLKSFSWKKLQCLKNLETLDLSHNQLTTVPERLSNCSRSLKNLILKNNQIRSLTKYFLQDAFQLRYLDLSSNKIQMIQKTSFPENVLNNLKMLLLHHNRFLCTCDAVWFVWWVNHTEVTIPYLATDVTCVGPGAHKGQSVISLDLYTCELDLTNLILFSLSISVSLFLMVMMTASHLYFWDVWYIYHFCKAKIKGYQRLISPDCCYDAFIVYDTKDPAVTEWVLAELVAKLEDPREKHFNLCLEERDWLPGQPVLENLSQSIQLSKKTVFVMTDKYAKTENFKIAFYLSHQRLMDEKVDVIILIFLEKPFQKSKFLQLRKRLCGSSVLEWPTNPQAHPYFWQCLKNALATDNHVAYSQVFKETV

[2] = target: T1, TLR7 and TLR8 (Mus musculus); assay: Agonist activity at TLR7/TLR8 in C57BL/6 mouse BMDC assessed as induction of IL-12p40 production at 30 uM after 3 days by flow cytometric analysis; format: protein assay; in short: as §1
[3] = target: T1, TLR7 and TLR8 (Mus musculus); assay: Agonist activity at TLR7/TLR8 in C57BL/6 mouse BMDC assessed as induction of IL-10 production at 30 uM after 3 days by flow cytometric analysis; format: protein assay; in short: as §1
Toll-like receptor 8 = target: T3, Toll-like receptor 8 (Homo sapiens, UniProt Q9NR97); assay: Agonist activity at human TLR-8 expressed in HEK293 cells after 24 hrs by SEAP reporter gene assay; format: cell-based
T3 sequence (Q9NR97 whole entry): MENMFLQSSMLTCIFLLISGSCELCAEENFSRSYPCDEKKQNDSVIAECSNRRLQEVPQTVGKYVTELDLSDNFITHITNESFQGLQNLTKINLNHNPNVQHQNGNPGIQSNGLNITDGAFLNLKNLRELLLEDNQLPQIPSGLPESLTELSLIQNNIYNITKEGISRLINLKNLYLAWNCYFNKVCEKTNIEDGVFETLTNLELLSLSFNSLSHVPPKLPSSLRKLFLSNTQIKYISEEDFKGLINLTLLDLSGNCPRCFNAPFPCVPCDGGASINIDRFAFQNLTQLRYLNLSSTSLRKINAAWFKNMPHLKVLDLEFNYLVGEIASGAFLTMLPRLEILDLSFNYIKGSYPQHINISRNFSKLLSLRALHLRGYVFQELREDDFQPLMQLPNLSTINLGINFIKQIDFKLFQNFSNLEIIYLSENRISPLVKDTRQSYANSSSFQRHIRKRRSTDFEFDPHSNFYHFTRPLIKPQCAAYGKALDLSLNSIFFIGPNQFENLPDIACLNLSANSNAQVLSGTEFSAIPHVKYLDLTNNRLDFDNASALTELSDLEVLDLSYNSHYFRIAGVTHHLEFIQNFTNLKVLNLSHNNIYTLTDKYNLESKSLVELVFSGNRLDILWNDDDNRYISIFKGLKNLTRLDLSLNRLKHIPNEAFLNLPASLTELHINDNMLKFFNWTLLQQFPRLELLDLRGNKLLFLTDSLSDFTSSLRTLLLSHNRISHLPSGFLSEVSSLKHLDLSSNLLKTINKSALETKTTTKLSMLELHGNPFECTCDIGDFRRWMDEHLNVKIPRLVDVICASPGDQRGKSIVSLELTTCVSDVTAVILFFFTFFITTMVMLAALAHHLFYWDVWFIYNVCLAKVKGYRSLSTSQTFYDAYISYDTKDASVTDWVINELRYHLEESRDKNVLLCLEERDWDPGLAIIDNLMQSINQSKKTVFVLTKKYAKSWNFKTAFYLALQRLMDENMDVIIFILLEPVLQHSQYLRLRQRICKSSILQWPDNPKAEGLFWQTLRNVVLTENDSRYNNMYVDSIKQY
In short: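 HEK-293 cells transfected with human TLR-7 or TLR-8 plus NF-κB-inducible SEAP reporter; stimulated with 30 μM compound in DMEM/10% FBS for 24 h. Supernatant incubated with Quanti-blue substrate 1 h at 37 °C; SEAP read as absorbance at 650 nm.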

[4] = target: T1, TLR7 and TLR8 (Mus musculus); assay: Agonist activity at TLR7/TLR8 in C57BL/6 mouse BMDC assessed as induction of IL-1beta production at 30 uM after 3 days by flow cytometric analysis; format: protein assay; in short: as §1
[5] = target: T4, TLR7 and TLR8 (Homo sapiens) (UniProt Q9NYK1+Q9NR97); assay: Agonist activity at TLR7/TLR8 in human PBMC assessed as induction of TNF-alpha production at 22.5 uM after 24 hrs by flow cytometric analysis; format: protein assay
In short: (§2)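 PBMCs isolated by Ficoll from three independent donors, plated in triplicate at 5 × 10⁵ cells per well, exposed to 22.5 μM compound for 24 h. Medium assayed for TNF-α and IFN-γ by flow cytometric bead array, IFN-α by ELISA.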

[6] = target: T4, TLR7 and TLR8 (Homo sapiens); assay: Agonist activity at TLR7/TLR8 in human PBMC assessed as induction of IFN-alpha production at 22.5 uM after 24 hrs by ELISA; format: protein assay; in short: as §2
[7] = target: T4, TLR7 and TLR8 (Homo sapiens); assay: Agonist activity at TLR7/TLR8 in human PBMC assessed as induction of IFN-gamma production at 22.5 uM after 24 hrs by flow cytometric analysis; format: protein assay; in short: as §2

T1 sequence (P58681 whole entry, looked up): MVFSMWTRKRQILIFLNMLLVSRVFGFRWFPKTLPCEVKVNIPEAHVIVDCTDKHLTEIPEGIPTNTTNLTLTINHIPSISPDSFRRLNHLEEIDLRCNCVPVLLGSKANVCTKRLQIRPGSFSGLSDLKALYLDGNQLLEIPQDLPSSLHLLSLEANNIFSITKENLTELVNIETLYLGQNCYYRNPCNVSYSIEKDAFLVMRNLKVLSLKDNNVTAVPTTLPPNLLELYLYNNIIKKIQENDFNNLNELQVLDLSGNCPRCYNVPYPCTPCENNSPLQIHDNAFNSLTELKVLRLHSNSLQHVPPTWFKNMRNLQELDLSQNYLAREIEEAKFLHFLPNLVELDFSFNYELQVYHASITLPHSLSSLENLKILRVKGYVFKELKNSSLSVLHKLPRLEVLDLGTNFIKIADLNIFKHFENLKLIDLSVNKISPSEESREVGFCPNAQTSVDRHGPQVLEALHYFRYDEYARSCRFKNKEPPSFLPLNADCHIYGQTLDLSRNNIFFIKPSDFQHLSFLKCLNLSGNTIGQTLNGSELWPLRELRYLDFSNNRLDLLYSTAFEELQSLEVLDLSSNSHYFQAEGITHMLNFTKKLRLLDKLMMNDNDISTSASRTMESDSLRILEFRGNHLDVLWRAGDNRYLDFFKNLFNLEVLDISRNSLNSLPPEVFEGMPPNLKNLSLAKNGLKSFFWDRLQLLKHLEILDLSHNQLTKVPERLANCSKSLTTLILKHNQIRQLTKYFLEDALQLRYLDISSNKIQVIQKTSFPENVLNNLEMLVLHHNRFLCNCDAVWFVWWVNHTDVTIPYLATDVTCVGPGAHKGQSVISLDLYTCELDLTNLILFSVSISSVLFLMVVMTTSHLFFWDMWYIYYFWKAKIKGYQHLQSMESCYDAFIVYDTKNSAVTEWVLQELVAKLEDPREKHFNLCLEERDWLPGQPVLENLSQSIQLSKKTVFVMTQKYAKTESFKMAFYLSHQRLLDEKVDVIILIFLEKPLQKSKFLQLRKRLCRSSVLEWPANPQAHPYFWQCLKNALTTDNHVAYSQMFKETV
T1 sequence (P58682 whole entry, looked up): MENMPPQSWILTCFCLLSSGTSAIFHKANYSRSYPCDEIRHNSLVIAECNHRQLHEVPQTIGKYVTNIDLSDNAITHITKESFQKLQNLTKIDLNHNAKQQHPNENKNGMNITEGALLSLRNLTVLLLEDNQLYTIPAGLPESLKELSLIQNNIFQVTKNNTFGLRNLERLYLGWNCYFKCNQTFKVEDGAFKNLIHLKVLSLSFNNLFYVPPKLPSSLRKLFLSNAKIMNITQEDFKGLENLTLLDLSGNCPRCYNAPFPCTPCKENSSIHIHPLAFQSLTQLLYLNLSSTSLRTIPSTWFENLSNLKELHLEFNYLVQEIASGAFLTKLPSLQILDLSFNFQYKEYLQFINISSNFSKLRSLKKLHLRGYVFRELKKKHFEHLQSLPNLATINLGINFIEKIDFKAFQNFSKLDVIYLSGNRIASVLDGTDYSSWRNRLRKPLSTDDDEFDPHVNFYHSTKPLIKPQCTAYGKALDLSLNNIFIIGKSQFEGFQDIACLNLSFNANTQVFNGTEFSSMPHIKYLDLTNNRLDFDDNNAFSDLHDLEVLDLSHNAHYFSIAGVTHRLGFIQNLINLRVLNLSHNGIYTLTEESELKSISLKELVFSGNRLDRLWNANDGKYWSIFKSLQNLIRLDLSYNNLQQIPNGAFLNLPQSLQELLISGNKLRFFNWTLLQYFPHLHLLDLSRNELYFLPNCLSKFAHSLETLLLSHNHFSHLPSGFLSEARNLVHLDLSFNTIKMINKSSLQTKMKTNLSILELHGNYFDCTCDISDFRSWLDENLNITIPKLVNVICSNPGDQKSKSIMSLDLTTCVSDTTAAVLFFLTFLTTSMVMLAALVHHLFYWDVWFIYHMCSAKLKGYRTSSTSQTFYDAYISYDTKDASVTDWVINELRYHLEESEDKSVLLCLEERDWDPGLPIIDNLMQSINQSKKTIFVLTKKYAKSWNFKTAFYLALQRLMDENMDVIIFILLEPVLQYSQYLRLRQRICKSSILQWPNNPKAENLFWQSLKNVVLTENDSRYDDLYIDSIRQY

Row | Activity [1] | EC50 (Toll-like receptor 7; read-out: EC50) | Activity [2] | Activity [3] | EC50 (Toll-like receptor 8) | Activity [4] | Activity [5] | Activity [6] | Activity [7] | EC50 (Toll-like receptor 7; hek293) | SMILES
1 | 1100 pg/mL | 1.5 µM | 393 pg/mL | 24 pg/mL | – | 108 pg/mL | – | – | – | – | CCCCc1nc2c(N)nc3cc(C(=O)OC)ccc3c2n1CC(C)(C)O
2 | 1810 pg/mL | – | 312 pg/mL | 37 pg/mL | – | 1010 pg/mL | Active | Active | Active | – | CCCCCc1nc2c(N)nc3cc(C(=O)OC)ccc3c2n1CC(C)(C)O
3 | 1170 pg/mL | – | 365 pg/mL | 23 pg/mL | Not Active | 33 pg/mL | – | – | – | – | CCCc1nc2c(N)nc3cc(C(=O)OC)ccc3c2n1CC(C)(C)O
4 | 1170 pg/mL | – | 78 pg/mL | 24 pg/mL | Not Active | 11 pg/mL | – | – | – | – | CCc1nc2c(N)nc3cc(C(=O)OC)ccc3c2n1CC(C)(C)O
5 | 819 pg/mL | – | 73 pg/mL | 27 pg/mL | Not Active | 13 pg/mL | – | – | – | – | COC(=O)c1ccc2c(c1)nc(N)c1nc(C)n(CC(C)(C)O)c12
6 | 1160 pg/mL | – | 416 pg/mL | 20 pg/mL | – | 157 pg/mL | Active | Active | Active | – | CCCCc1nc2c(N)nc3cc(C(=O)OC)ccc3c2n1C[C@@H](C)O
7 | 1200 pg/mL | – | 533 pg/mL | 22 pg/mL | – | 275 pg/mL | Active | Active | Active | – | CCCCc1nc2c(N)nc3cc(C(=O)OC)ccc3c2n1CC(C)O (racemic)
8 | 1210 pg/mL | – | 290 pg/mL | 18 pg/mL | – | 109 pg/mL | – | – | – | – | CCCCc1nc2c(N)nc3cc(C(=O)OC)ccc3c2n1CCO
9 | 1190 pg/mL | – | 597 pg/mL | 25 pg/mL | – | 301 pg/mL | Active | Active | Active | – | CCCCc1nc2c(N)nc3cc(C(=O)OC)ccc3c2n1C[C@H](C)O

Second part, the compound before the results:

Row | SMILES | Activity [1] | EC50 (Toll-like receptor 7; read-out: EC50) | Activity [2] | Activity [3] | EC50 (Toll-like receptor 8) | Activity [4] | Activity [5] | Activity [6] | Activity [7] | EC50 (Toll-like receptor 7; hek293)
10 | CC(C)Cn1cnc2c(N)nc3ccccc3c21 [IMIQUIMOD] | 308 pg/mL | 10.7 µM | 133 pg/mL | 17 pg/mL | Not Active | 19 pg/mL | – | – | – | –
11 | CCOCc1nc2c(N)nc3ccccc3c2n1CC(C)(C)O | 1740 pg/mL | – | 236 pg/mL | 49 pg/mL | – | 16 pg/mL | Active | – | – | –
12 | CCCCc1nc2c(N)nc3cc(C(=O)OC)ccc3c2n1CCOC | 1370 pg/mL | – | 267 pg/mL | 22 pg/mL | Not Active | 484 pg/mL | – | – | – | –
13 | COC(=O)c1ccc2c(c1)nc(N)c1nc(Cc3ccccc3)n(CC(C)(C)O)c12 | 971 pg/mL | – | 500 pg/mL | 15 pg/mL | Not Active | 60 pg/mL | – | – | – | –
14 | CCCCc1nc2c(N)nc3cc(C(=O)OC)ccc3c2n1CCOCc1ccccc1 | 2240 pg/mL | – | 136 pg/mL | 25 pg/mL | – | 104 pg/mL | – | – | – | –
15 | COC(=O)c1ccc2c(c1)nc(N)c1ncn(CC(C)(C)O)c12 | 40 pg/mL | – | 8 pg/mL | 9 pg/mL | Not Active | 6 pg/mL | – | – | – | Not Active
